Measured values taken from publication PMC3182555 (Nature chemical biology, 2011).

Assays:
[1] = target: T1, β2-microglobulin (β2m) (Homo sapiens, UniProt P61769); assay: ESI-IMS-MS of non-covalent complexes; format: biochemical
Outline: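 45 μM β2m at pH 2.5 with test compound (0–1125 μM), shaken at 600 rpm, 25 °C, 48 h, three or more replicates pooled. Spun at 16,300x g for 30 min. Supernatant run on SDS-PAGE, and bands quantified as percent soluble protein versus compound:β2m molar ratio. Binding: 38 μM β2m, 10 mM ammonium formate pH 2.5, 40 or 400 μM compound, 10% acetonitrile, ESI-IMS-MS at 70 V cone.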

[2] = target: T1, β2-microglobulin (β2m); assay: ESI-IMS-MS of non-covalent complexes; format: binding

| IC50 [1] | Structure (SMILES) | ESI-IMS-MS of non-covalent complexes [2] |
| --- | --- | --- |
| ~300 µM | CO[C@H]1/C=C/O[C@@]2(C)Oc3c(C)c(O)c4c(O)c(cc(O)c4c3C2=O)NC(=O)/C(C)=C\C=C\[C@H](C)[C@H](O)[C@@H](C)[C@@H](O)[C@@H](C)[C@H](OC(C)=O)[C@@H]1C [rifamycin SV] | – |
| – | CO[C@H]1/C=C/O[C@@]2(C)Oc3c(C)c(O)c4c(O)c(c5c(nc6cc(C)ccn65)c4c3C2=O)NC(=O)/C(C)=C\C=C\[C@H](C)[C@H](O)[C@@H](C)[C@@H](O)[C@@H](C)[C@H](OC(C)=O)[C@@H]1C [rifaximin] | Instead, only the most compact conformer shows binding to this ligand (Figure 4c). |
